# Assays:
# T84 = experiment: Anticancer activity against human T84 cells assessed as cell growth inhibition measured after 72 hrs by DAPI staining based analysis; format: functional
# MDA-MB-468 = experiment: Anticancer activity against human MDA-MB-468 cells assessed as cell growth inhibition measured after 72 hrs by DAPI staining based analysis; format: functional
# NCI-H358 = experiment: Anticancer activity against human NCI-H358 cells assessed as cell growth inhibition measured after 72 hrs by DAPI staining based analysis; format: functional
# LOX IMVI = experiment: Anticancer activity against human LOX IMVI cells assessed as cell growth inhibition measured after 72 hrs by DAPI staining based analysis; format: functional
# MDA-MB-435 = experiment: Anticancer activity against human MDA-MB-435 cells assessed as cell growth inhibition measured after 72 hrs by DAPI staining based analysis; format: functional
# SF-539 = experiment: Anticancer activity against human SF-539 cells assessed as cell doubling measured for 72 hrs by DAPI staining based analysis; format: functional
# MC-CAR = experiment: Anticancer activity against human MC-CAR cells assessed as cell growth inhibition measured after 72 hrs by DAPI staining based analysis; format: functional
# HT-29 = experiment: Antitumor activity against human HT-29 cells in xenograft model assessed as difference between median time to endpoint time of treated versus control group at 125 mg/kg; format: functional
# NCI-H661 = experiment: Anticancer activity against human NCI-H661 cells assessed as cell growth inhibition measured after 72 hrs by DAPI staining based analysis; format: functional
# A101D = experiment: Anticancer activity against human A101D cells assessed as cell growth inhibition measured after 72 hrs by DAPI staining based analysis; format: functional
# Outline: (§1)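 Cells were seeded and, after 24 h, DNA content was read as T0. Cells were then exposed to varying drug concentrations for a further 72 h (T72). Fixed cells were DAPI-stained and DNA content measured by automated imaging. T72 values were normalized to T0. GI50 is the concentration giving 50% growth inhibition between T0 and Ymax, obtained by curve fitting.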
# SCC-9 = experiment: Anticancer activity against human SCC-9 cells assessed as cell growth inhibition measured after 72 hrs by DAPI staining based analysis; format: functional
# SJRH30 = experiment: Anticancer activity against human SJRH30 cells assessed as cell doubling measured for 72 hrs by DAPI staining based analysis; format: functional
# [1] = Anticancer activity against human MJ cells assessed as cell doubling measured for 72 hrs by DAPI staining based analysis; format: functional
# NCI-H460 = experiment: Anticancer activity against human NCI-H460 cells assessed as cell growth inhibition measured after 72 hrs by DAPI staining based analysis; format: functional
# HPAF-II = experiment: Anticancer activity against human HPAF-II cells assessed as cell doubling measured for 72 hrs by DAPI staining based analysis; format: functional
# SK-OV-3 = experiment: Anticancer activity against human SK-OV-3 cells assessed as cell doubling measured for 72 hrs by DAPI staining based analysis; format: functional
# HCT-15 = experiment: Anticancer activity against human HCT-15 cells assessed as cell doubling measured for 72 hrs by DAPI staining based analysis; format: functional
# ACHN = experiment: Anticancer activity against human ACHN cells assessed as cell doubling measured for 72 hrs by DAPI staining based analysis; format: functional
# C-33-A [2] = experiment: Anticancer activity against human C-33-A cells assessed as cell growth inhibition measured after 72 hrs by DAPI staining based analysis; format: functional
# Outline: (§2)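 Cells were seeded, and DNA content at 24 h after seeding (T0) was read by imaging of fixed, DAPI-stained cells. Cells were then exposed to a range of drug concentrations for a further 72 h (T72) and DNA content was read again. T72 values were normalized to T0, and GI50 was taken from curve fits as the concentration giving 50% growth inhibition relative to T0 and Ymax.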
# CAL-54 = experiment: Anticancer activity against human CAL-54 cells assessed as cell growth inhibition measured after 72 hrs by DAPI staining based analysis; format: functional; outline: as §2
# SN12C = experiment: Anticancer activity against human SN12C cells assessed as cell growth inhibition measured after 72 hrs by DAPI staining based analysis; format: functional
# SW1783 = experiment: Anticancer activity against human SW1783 cells assessed as cell doubling measured for 72 hrs by DAPI staining based analysis; format: functional
# SW 954 = experiment: Anticancer activity against human SW 954 cells assessed as cell growth inhibition measured after 72 hrs by DAPI staining based analysis; format: functional
# C-33-A [3] = experiment: Anticancer activity against human C-33-A cells assessed as cell doubling measured for 72 hrs by DAPI staining based analysis; format: functional
# HeLa = experiment: Anticancer activity against human HeLa cells assessed as cell doubling measured for 72 hrs by DAPI staining based analysis; format: functional
# MDA-MB-175-VII = experiment: Anticancer activity against human MDA-MB-175-VII cells assessed as cell growth inhibition measured after 72 hrs by DAPI staining based analysis; format: functional
# MOLT-16 = experiment: Anticancer activity against human MOLT-16 cells assessed as cell doubling measured for 72 hrs by DAPI staining based analysis; format: functional
# BC-3 = experiment: Anticancer activity against human BC-3 cells assessed as cell growth inhibition measured after 72 hrs by DAPI staining based analysis; format: functional; outline: as §1
# [4] = Anticancer activity against human NCI-H322T cells assessed as cell doubling measured for 72 hrs by DAPI staining based analysis; format: functional
# [5] = Anticancer activity against human A7 cells assessed as cell doubling measured for 72 hrs by DAPI staining based analysis; format: functional
# SCaBER = experiment: Anticancer activity against human SCaBER cells assessed as cell growth inhibition measured after 72 hrs by DAPI staining based analysis; format: functional
# SW 962 = experiment: Anticancer activity against human SW 962 cells assessed as cell growth inhibition measured after 72 hrs by DAPI staining based analysis; format: functional
# [6] = molecular target: Centromere-associated protein E (Homo sapiens, UniProt Q02224); experiment: Binding affinity to wild-type human CENP-E assessed as inhibition constant
# Outline: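 CENP-E motor domain (residues 2–340, C-terminal 6-his, from E. coli BL21(DE3)) run in MT-stimulated ATPase with 500 μM ATP, 5 μM paclitaxel-stabilized MT, 1 nM enzyme in PEM25 buffer, pH 6.8. Apparent Ki taken from the concentration-response curves with explicit correction for enzyme concentration.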
# DU-4475 = experiment: Anticancer activity against human DU-4475 cells assessed as cell doubling measured for 72 hrs by DAPI staining based analysis; format: functional
# MIA PaCa-2 = experiment: Anticancer activity against human MIA PaCa-2 cells assessed as cell growth inhibition measured after 72 hrs by DAPI staining based analysis; format: functional
# HEC-1-A = experiment: Anticancer activity against human HEC-1-A cells assessed as cell growth inhibition measured after 72 hrs by DAPI staining based analysis; format: functional
# Raji = experiment: Anticancer activity against human Raji cells assessed as cell doubling measured for 72 hrs by DAPI staining based analysis; format: functional
# THP-1 = experiment: Anticancer activity against human THP-1 cells assessed as cell growth inhibition measured after 72 hrs by DAPI staining based analysis; format: functional
# RKO = experiment: Anticancer activity against human RKO cells assessed as cell growth inhibition measured after 72 hrs by DAPI staining based analysis; format: functional
# SW-403 = experiment: Anticancer activity against human SW403 cells assessed as cell doubling measured for 72 hrs by DAPI staining based analysis; format: functional
# Centromere-associated protein E, sequence (Q02224 whole entry, the tested form may be a part): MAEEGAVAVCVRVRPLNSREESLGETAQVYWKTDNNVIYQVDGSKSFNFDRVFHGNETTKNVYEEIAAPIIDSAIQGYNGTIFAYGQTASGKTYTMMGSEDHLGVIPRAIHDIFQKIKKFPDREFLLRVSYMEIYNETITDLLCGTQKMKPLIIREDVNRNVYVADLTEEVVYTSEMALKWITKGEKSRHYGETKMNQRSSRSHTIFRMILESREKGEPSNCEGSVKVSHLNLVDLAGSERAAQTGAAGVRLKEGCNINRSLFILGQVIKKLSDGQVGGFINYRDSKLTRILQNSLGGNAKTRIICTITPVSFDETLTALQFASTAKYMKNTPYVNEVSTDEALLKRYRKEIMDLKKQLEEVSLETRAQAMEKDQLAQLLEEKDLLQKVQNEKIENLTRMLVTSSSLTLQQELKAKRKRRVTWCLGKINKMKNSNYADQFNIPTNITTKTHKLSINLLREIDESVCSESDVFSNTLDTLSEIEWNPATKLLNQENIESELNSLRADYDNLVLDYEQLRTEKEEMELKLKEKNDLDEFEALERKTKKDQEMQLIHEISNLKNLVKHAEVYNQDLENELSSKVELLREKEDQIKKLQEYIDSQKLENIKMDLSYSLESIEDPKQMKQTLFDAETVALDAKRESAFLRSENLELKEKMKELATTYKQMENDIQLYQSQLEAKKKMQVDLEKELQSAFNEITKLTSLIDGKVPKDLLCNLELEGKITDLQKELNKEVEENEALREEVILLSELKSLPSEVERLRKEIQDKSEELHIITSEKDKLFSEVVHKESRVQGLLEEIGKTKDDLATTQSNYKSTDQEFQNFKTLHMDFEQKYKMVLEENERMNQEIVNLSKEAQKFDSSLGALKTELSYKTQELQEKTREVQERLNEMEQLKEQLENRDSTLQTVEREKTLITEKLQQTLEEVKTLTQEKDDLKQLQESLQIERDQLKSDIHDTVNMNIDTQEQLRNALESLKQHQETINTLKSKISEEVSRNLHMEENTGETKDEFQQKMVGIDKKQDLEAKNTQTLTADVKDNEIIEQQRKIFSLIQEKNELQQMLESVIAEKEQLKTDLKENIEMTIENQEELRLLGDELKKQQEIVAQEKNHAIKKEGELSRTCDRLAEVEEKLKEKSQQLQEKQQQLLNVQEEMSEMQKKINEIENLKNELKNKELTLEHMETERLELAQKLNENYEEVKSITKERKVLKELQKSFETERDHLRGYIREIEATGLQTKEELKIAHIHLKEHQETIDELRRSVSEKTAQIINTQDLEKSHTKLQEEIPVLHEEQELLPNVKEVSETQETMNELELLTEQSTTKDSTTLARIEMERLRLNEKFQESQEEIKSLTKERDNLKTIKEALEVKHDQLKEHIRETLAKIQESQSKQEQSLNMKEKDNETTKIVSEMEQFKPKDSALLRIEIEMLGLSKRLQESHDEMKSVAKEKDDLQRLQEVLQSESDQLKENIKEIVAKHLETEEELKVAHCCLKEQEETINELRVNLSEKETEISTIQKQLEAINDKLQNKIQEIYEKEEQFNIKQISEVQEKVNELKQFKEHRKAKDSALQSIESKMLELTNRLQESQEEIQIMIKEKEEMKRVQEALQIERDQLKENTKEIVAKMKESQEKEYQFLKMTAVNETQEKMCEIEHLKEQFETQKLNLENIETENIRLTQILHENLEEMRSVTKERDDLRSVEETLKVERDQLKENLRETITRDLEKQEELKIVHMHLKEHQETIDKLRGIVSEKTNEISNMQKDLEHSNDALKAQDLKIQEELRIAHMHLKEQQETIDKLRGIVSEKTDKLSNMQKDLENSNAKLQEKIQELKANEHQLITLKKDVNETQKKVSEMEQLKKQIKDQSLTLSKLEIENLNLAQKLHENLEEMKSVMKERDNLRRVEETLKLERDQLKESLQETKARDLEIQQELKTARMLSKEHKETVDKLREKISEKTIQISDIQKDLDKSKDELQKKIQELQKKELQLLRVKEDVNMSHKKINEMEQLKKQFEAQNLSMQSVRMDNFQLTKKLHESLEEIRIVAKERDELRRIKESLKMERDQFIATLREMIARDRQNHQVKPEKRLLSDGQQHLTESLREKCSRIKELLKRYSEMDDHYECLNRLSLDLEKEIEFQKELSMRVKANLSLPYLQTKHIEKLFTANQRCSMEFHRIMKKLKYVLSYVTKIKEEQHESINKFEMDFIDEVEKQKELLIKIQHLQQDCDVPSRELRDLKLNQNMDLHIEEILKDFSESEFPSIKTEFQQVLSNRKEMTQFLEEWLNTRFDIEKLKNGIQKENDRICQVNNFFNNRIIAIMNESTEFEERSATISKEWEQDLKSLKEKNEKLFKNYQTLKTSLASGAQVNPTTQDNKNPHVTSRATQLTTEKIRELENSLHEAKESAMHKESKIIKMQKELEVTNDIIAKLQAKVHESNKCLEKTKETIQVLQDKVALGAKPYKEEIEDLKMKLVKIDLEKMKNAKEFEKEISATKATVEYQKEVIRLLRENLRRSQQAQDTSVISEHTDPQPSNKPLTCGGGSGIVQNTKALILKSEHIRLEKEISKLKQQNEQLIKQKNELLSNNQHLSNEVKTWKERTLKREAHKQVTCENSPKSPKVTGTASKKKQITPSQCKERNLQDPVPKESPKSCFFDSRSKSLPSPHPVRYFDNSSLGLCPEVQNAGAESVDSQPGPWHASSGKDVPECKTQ
smiles,measurement,setting,value
CC(C)Oc1ccc(C(=O)N[C@H](CNC(=O)CN(C)C)Cc2ccc(-c3cn4cccc([C@H](C)O)c4n3)cc2)cc1Cl [GSK-923295A],GI50,T84,75 nM
same,GI50,MDA-MB-468,25 nM
same,GI50,NCI-H358,18 nM
same,GI50,LOX IMVI,25 nM
same,GI50,MDA-MB-435,30 nM
same,Activity,SF-539,2.08
same,GI50,MC-CAR,86 nM
same,Time,HT-29,18 days
same,GI50,NCI-H661,22 nM
same,GI50,A101D,17 nM
same,GI50,SCC-9,24 nM
same,Activity,SJRH30,2.12
same,Activity,[1],3.39
same,GI50,NCI-H460,29 nM
same,Activity,HPAF-II,2.42
same,Activity,SK-OV-3,1.72
same,Activity,HCT-15,4.01
same,Activity,ACHN,2.51
same,GI50,C-33-A [2],47 nM
same,GI50,CAL-54,49 nM
same,GI50,SN12C,29 nM
same,Activity,SW1783,1.47
same,GI50,SW 954,22 nM
same,Activity,C-33-A [3],3.13
same,Activity,HeLa,2.83
same,GI50,MDA-MB-175-VII,23 nM
same,Activity,MOLT-16,4.23
same,GI50,BC-3,88 nM
same,Activity,[4],2.27
same,Activity,[5],2.17
same,GI50,SCaBER,54 nM
same,GI50,SW 962,21 nM
same,Ki,[6],3.2 nM
same,Activity,DU-4475,2.05
same,GI50,MIA PaCa-2,23 nM
same,GI50,HEC-1-A,50 nM
same,Activity,Raji,3.26
same,GI50,THP-1,12 nM
same,GI50,RKO,53 nM
same,Activity,SW-403,1.12

# — ChEMBL document CHEMBL5705890, “Antitumor activity of an allosteric inhibitor of centromere-associated protein-E” (Proc Natl Acad Sci U S A, 2010)
